mABHD4 FP = ABHD4 inhibitors, primary screen, biochemical, fluorescence polarization, mouse; inhibition, % at 8.92 µM; (Lyso)-N-acylphosphatidylethanolamine lipase (Mus musculus), Q8VD66; 0.54% of 370,000 active; purified mABHD4, FP-Rh probe fluorescence polarization;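 active = inhibition exceeding the mean over every tested compound plus 3 SD, cut at about 30% in these data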
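Assay system: Wild-type mouse ABHD4 protein | Medium: HEPES pH 7.0 buffer, 150 mM NaCl, 0.01% Pluronic F-127 | Incubation: Enzyme–compound pre-incubation 45 min, then probe 60 min, both 25 °C | Technique: Fluorescence polarization with parallel and perpendicular emission, 525/598 nm | Evaluation: % inhibition of FP-Rh probe binding versus controls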
SIAE primary = human SIAE inhibitors, primary screen, biochemical, fluorescence polarization, FP-Rh probe, 1536-well HTS; AID 1053197, 2014; Sialate O-acetylesterase (Homo sapiens), Q9HAT2; 0.69% of 370,000 active; inhibition, % at 9.66 µM; SIAE FP-Rh probe binding;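 active = inhibition above a cutoff: mean of compounds within the control limits plus 3 SD of those, cut at about 17% in these data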
Target sequence (Q9HAT2 whole entry, looked up): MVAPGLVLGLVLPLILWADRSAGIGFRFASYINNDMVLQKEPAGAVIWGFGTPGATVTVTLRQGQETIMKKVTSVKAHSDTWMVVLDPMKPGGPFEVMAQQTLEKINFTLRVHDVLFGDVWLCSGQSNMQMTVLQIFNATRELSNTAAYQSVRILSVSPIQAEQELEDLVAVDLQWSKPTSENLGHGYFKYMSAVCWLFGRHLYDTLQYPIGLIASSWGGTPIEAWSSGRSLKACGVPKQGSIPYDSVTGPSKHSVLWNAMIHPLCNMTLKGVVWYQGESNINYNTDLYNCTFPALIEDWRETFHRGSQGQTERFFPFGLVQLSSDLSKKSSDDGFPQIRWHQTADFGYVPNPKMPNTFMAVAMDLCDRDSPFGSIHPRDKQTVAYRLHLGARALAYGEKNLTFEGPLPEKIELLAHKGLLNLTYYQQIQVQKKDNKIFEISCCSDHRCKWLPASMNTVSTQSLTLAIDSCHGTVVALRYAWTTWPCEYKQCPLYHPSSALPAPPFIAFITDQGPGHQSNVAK
HTRA1 inh = HTRA1 serine protease inhibitors, primary screen, biochemical, fluorescence polarization, HTS; Q92743; recombinant HTRA1, FP-rhodamine activity-based probe; inhibition, % at 5.96 µM; 0.5% of 340,000 active; AID 504803, 2011; in the data active = inhibition above about 36%
DDE Tn7 FP inh = inhibitors of Tn7 peptide binding to fibrin DD(E), primary screen, biochemical, fluorescence polarization, human fibrin, Tn7 probe; FP displacement of FITC-Tn7 peptide from fibrin DD(E); 0% = median of compound wells per plate; AID 720508, 2013; inhibition, % at 8.3 µM; 0.13% of 370,000 active;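 active = inhibition above the mean of compounds falling within the control limits plus 3 SD of them, cut at about 14% in these data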
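Assay system: Fibrin-DD(E) protein isolated from polymerized human fibrin clots; read-out basis: percent inhibition; medium: Tris/NaCl/CaCl2 buffer, pH 7.8; signal: FP measurement; incubation: 10 min plus 3 h, room temperature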
DDE Tn6 FP inh = inhibitors of Tn6 peptide binding to fibrin DD(E), primary screen, biochemical, fluorescence polarization, human fibrin, Tn6 probe; inhibition, % at 8.3 µM; AID 720509, 2013; Fibrin DD(E) TRITC-Tn6 fluorescence polarization displacement; 0.21% of 370,000 active; Fibrinogen beta chain (Homo sapiens), P02675;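 active = inhibition above a per-campaign cutoff: mean of compounds within control limits plus 3 SD, cut at about 15% in these data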
TCR-CD3 inh = inhibitors of human TCR-CD3 interaction, primary screen, biochemical, fluorescence, TAMRA-labeled TCR probe; T-cell receptor (TCR); inhibition, % at 9.4 µM; 0.37% of 360,000 active; AID 651800, 2012; in the data active = inhibition above about 19%;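 also: recombinant mutant TCR 2C K166C tagged with TAMRA read by polarization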
ABHD4 confirm = ABHD4 inhibitors, retest, confirmation, biochemical, fluorescence polarization, mouse | shares compounds with mABHD4 FP | purified mABHD4, FP-Rh probe fluorescence polarization | inhibition, % at 8.92 µM | 55% of 1,800 active | AID 720658, 2013;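 active = mean inhibition across replicates above the hit cutoff set in the primary screen, cut at about 30% in these data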
Hits are given with their value; i = inactive; nt = no result shown; + = active, no number; ! = a repeat was not active. In the library only some 1.8% were active in any assay of this set; here they are far more common.

SMILES	mABHD4 FP	SIAE primary	HTRA1 inh	DDE Tn7 FP inh	DDE Tn6 FP inh	TCR-CD3 inh	ABHD4 confirm
COc1ccc(-c2csc(Nc3ccc(S(=O)(=O)Nc4cc(C)on4)cc3)n2)cc1C	34	i	i	i	i	i	i
O=C(C1COc2ccccc2O1)N1CCCC1 (stereo not drawn)	i	i	i	i	i	i	nt
COC(=O)CC1=NN(c2ccccc2)C(=O)/C1=C\c1ccc(OC)cc1	i	i	i	i	i	i	nt
Cc1cc(-c2n[nH]c(=S)n2CC(C)C)cs1	32	i	i	i	i	i	i
Cc1ccc(Nc2ccc(C(=O)O)cc2[N+](=O)[O-])cc1	30	i	i	i	i	i	55
COc1ccc(/C=C/C(=O)c2ccc([N+](=O)[O-])o2)cc1OC	i	i	nt	i	i	i	nt
CSc1nnc(-c2ccco2)c(-c2ccco2)n1	40	i	i	i	i	i	46
COc1ccccc1N(C)c1cc2c(c3c1ccn3C)C1CCC2C1 (stereo not drawn)	33	i	nt	i	i	i	i
C/C(=N\Nc1nc2ccccc2s1)c1cccs1	31	i	i	i	i	i	i
CN(C)c1ccc(NC(=O)CSc2nnc(-c3ccco3)c(-c3ccco3)n2)cc1	i	i	i	i	i	i	nt
C[C@H]1CN([C@@H](C)CO)C(=O)c2cccc(NC(=O)Nc3ccc(C(F)(F)F)cc3)c2O[C@@H]1CN(C)C(=O)Nc1ccc(F)cc1	i	i	i	i	i	i	nt
O=C(CCN1C(=O)c2ccccc2S1(=O)=O)Nc1ccc(C(=O)O)cc1	i	i	i	i	i	i	nt
CCCCCCSc1cc(-c2nc3cc(C)ccn3c2NCCCC)ccc1OC	37!	i	i	i	i	i	57
Cc1ccc(CCNC(=O)c2nnc(CS(=O)(=O)c3ccccc3)o2)cc1	i	i	i	i	i	i	nt
O=C(NC1CC(=O)c2sccc21)c1ccc(Cl)cc1Cl (stereo not drawn)	i	i	i	i	i	i	nt
COCc1cn(-c2cccc(-c3noc4c3C(=O)N(CC(=O)N3CCOCC3)CC4)c2)nn1	32	i	nt	i	i	nt	i
CCCCNc1c(-c2ccc(SC(C)CC)c(OC)c2)nc2ccc(C)cn12 (stereo not drawn)	36	i	i	i	i	i	47
O=C(NN1C(=O)/C(=C/c2ccc(O)c([N+](=O)[O-])c2)SC1=S)c1ccccc1Cl	49	i	i	i	i	i	37
Cc1cc(=O)oc2cc(OC(C)C(=O)NCC3CCC(C(=O)O)CC3)ccc12 (stereo not drawn)	i	i	i	i	i	i	nt
CC(=O)Nc1cccc(/C(C)=N/Nc2nc3ccccc3s2)c1	i	i	i	i	i	i	nt
O=C(O)c1ccc(NCCc2ccc(Cl)cc2)c([N+](=O)[O-])c1	57	i	i	i	i	i	53
COc1cc(CNc2ccc3[nH]c(=O)[nH]c3c2)ccc1OCc1ccc(Cl)cc1	i	i	i	i	i	i	nt
OCCNc1ncnc2c1ncn2[C@H]1CN(Cc2ccncc2)C[C@@H](CO)O1	i	i	nt	i	i	i	nt
Oc1ccc(C=NNc2nc3ccccc3s2)c(O)c1	43	i	i	i	i	i	36
O=C(Nc1nc2c(F)cc(F)cc2s1)c1ccc([N+](=O)[O-])o1	i	i	i	i	i	i	nt
O=C(O)c1ccc(N2CCN(c3ccc(Cl)cc3)CC2)c([N+](=O)[O-])c1	38	i	i	i	i	i	47

Assay outcomes as filed in PubChem.
